ChEMBL document CHEMBL1136473, “6-(2-adamantan-2-ylidene-hydroxybenzoxazole)-O-sulfamate: a potent non-steroidal irreversible inhibitor of human steroid sulfatase” (Bioorg Med Chem Lett, 2003)
Calls of active or inactive are those of the source. No cut-off for these calls is given here.

Legend:
[1] = target: T1, Arylsulfatase A (Homo sapiens) (UniProt P15289); assay: Inhibitory activity against human Arylsulfatase A (ASA) isolated from human placenta; IA=Inactive
T1 sequence (whole entry): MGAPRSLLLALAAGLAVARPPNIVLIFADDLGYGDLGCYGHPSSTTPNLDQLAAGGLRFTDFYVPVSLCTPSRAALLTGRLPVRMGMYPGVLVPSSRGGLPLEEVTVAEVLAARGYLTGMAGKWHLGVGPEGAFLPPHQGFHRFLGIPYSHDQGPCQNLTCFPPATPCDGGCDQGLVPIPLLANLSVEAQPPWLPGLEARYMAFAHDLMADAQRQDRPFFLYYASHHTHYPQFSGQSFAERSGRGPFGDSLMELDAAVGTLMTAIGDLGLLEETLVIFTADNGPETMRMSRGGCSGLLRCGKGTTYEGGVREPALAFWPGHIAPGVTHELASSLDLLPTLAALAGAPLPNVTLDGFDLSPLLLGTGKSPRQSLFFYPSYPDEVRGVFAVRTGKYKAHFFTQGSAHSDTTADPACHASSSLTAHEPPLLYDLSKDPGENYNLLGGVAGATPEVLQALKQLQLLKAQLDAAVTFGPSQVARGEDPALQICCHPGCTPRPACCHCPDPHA
Method in brief: (§1)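 Arylsulfatases A and B purified from human placenta and assayed with inhibitor present at up to 10 μM. Time dependence of inhibition examined.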

[2] = target: Arylsulfatase B (Homo sapiens) (UniProt P15848); assay: Inhibitory activity against human aryl sulfatase B (ASB) isolated from human placenta at a concentration up to 10 uM; method in brief: as §1
Estrogen receptor = target: T2, Estrogen receptor (Homo sapiens, UniProt P03372); assay: Affinity for human estrogen receptor alpha
T2 sequence (P03372 whole entry): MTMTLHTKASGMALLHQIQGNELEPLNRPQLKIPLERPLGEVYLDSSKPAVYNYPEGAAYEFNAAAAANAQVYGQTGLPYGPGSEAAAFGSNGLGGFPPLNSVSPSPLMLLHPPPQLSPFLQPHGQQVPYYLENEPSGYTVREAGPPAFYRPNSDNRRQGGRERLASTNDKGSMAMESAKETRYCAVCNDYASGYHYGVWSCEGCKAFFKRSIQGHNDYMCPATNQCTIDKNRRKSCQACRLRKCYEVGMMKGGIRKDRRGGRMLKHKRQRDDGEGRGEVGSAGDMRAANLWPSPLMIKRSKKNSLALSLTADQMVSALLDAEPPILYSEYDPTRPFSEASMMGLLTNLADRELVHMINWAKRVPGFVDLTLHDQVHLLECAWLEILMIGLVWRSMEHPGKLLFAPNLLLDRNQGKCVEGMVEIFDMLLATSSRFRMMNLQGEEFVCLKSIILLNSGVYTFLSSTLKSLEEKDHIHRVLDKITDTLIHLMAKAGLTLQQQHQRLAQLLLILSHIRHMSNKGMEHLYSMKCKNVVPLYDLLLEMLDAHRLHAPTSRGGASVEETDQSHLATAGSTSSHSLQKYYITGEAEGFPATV

Estrogen receptor beta = Estrogen receptor beta (Homo sapiens, UniProt Q92731); assay: Affinity for human estrogen receptor beta
[3] = target: T3, Steryl-sulfatase (Homo sapiens) (UniProt P08842); assay: Rate constant of inactivation against human steroid sulfatase
T3 sequence (whole entry): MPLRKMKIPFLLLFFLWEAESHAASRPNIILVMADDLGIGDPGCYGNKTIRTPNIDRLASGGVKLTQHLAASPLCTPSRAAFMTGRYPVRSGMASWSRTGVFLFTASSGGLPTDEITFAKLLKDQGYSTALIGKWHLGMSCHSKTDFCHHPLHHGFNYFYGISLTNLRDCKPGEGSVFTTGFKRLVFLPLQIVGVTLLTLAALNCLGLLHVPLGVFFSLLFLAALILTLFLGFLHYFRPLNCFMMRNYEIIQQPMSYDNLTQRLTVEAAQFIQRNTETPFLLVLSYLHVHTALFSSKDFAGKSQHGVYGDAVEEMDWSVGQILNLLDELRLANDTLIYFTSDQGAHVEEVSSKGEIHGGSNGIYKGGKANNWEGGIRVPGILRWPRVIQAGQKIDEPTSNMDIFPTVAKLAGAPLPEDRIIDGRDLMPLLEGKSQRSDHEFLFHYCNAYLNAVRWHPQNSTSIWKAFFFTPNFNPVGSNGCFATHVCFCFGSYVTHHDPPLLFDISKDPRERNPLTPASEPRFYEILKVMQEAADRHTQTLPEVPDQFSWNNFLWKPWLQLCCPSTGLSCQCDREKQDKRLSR
Method in brief: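 Purified human steroid sulfatase incubated with a range of inhibitor concentrations. Residual enzyme activity measured over time to follow inactivation kinetics, giving Ki and kinact.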

Steryl-sulfatase [4] = target: T4, Steryl-sulfatase (Homo sapiens, UniProt P08842); assay: Inhibition of human STS in keratinocytes; assay type: cell-based
T4 sequence (P08842 whole entry): T3 sequence (whole entry)

Steryl-sulfatase [5] = target: T4, Steryl-sulfatase; assay: Inhibitory activity against STS in human MCF-7 breast cancer cells; assay type: cell-based; conditions: mcf7
Method in brief: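 Intact MCF-7 breast cancer cells; STS-dependent cleavage of estrone sulfate substrate measured to derive IC50.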

Steryl-sulfatase [6] = target: T4, Steryl-sulfatase; assay: Inhibitory activity against human steroid sulfatase expressing in CHO cells; assay type: cell-based
Steryl-sulfatase [7] = target: T4, Steryl-sulfatase; assay: Inhibitory activity against human steroid sulfatase in fibroblasts
Steryl-sulfatase [8] = target: T4, Steryl-sulfatase; assay: Inhibitory constant against purified human steroid sulfatase

Estrogen receptor beta, sequence (Q92731 whole entry): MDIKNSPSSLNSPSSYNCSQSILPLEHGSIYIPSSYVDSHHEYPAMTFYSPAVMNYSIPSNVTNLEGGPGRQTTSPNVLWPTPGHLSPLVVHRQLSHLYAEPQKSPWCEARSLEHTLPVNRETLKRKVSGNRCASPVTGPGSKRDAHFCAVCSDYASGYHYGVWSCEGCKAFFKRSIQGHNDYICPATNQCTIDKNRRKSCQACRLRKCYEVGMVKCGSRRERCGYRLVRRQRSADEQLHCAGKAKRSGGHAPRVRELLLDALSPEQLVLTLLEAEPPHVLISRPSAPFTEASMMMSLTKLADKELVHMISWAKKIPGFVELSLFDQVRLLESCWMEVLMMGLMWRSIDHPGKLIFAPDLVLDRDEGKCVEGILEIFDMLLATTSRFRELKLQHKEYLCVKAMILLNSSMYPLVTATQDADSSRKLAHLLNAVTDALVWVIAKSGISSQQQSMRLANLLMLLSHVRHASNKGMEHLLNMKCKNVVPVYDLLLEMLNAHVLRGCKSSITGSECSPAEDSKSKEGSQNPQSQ
Arylsulfatase B (Homo sapiens), sequence (P15848 whole entry): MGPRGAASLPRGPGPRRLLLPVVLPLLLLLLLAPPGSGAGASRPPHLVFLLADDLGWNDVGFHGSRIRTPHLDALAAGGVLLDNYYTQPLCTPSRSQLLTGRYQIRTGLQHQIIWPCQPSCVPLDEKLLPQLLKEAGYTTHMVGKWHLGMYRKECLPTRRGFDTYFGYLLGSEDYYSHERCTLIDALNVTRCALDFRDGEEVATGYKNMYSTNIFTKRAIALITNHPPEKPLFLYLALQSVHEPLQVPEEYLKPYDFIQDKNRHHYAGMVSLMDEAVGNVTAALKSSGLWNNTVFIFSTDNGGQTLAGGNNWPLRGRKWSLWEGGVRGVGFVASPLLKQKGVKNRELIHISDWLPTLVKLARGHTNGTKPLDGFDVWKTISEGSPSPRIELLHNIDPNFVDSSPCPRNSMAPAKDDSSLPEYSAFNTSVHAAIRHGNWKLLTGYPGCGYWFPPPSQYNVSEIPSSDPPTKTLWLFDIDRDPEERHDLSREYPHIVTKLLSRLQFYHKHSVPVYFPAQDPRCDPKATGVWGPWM

SMILES: NS(=O)(=O)Oc1ccc2nc(C=C3C4CC5CC(C4)CC3C5)oc2c1
- Activity [1]: inactive
- inhibition [2]: 25%
- EC50 (Estrogen receptor): > 100000 nM
- EC50 (Estrogen receptor beta): > 100000 nM
- K inact [3]: 0.097 U s-1
- IC50 (Steryl-sulfatase [4]): 0.77 nM
- IC50 (Steryl-sulfatase [5]): 2.3 nM
- IC50 (Steryl-sulfatase [6]): 31.8 nM
- IC50 (Steryl-sulfatase [7]): 0.75 nM
- Ki (Steryl-sulfatase [8]): 6000 nM

SMILES: C[C@]12CC[C@@H]3c4ccc(OS(N)(=O)=O)cc4CCC3[C@@H]1CCC2=O (single isomer, unassigned) [EMATE]
- EC50 (Estrogen receptor): 2600 nM
- EC50 (Estrogen receptor beta): 3700 nM
- K inact [3]: 0.009 U s-1
- Ki (Steryl-sulfatase [8]): 470 nM
